We go through five molecules from ChEMBL document CHEMBL1151771, “Lanostane-type triterpenes from the mushroom Astraeus pteridis with antituberculosis activity” (J Nat Prod, 2008).

Data set [1] concerns Mycobacterium tuberculosis. Briefly: Antimicrobial activity against Mycobacterium tuberculosis H37Rv by Alamar blue assay. Format: functional. In outline: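 M. tuberculosis H37Rv (ATCC27294) in microplate Alamar Blue assay, fluorescence read-out. MIC taken as lowest concentration giving 90% fluorescence reduction relative to controls. Rifampin run in each test as positive quality control.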
In general terms: Alamar Blue is a resazurin reagent that responds to reducing activity.

For another data set, the system named is Vero. Description: Cytotoxicity against african green monkey Vero cells upto 100 uM. Type of data set: cell-based. The note with it: chlorocebus sabaeus. In outline:
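Vero cells (ATCC CCL-81) tested with a nonradioactive cell proliferation (CellTiter 96) assay. IC50 taken as the reciprocal dilution giving 50% inhibition of Vero cells.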

What is called MIC is the lowest concentration that inhibits growth of the organism.

Converted amounts (≈) assume the structure as drawn.

`C[C@H]([C@@H]1CC[C@H](C)C(=O)O1)[C@H]1CC[C@@]2(C)C3=C(CC[C@]12C)[C@@]1(C)CCC(=O)C(C)(C)[C@@H]1CC3` [ASTRAHYGRONE]: in data set [1], the MIC stood at 64 µg/mL (≈ 141 µM). Moreover, the Activity entry in the data set with Vero is on record as “Non-toxic”.
As for `C[C@H]([C@@H]1CC[C@H](C)[C@@H](O)O1)[C@H]1CC[C@@]2(C)C3=C(CC[C@]12C)[C@@]1(C)CC[C@H](O)C(C)(C)[C@@H]1CC3` [ASTRAPTERIDIOL], the MIC in data set [1] was > 64 µg/mL. In the data set with Vero, the Activity result is “Non-toxic”.
In the same order, the values of `C[C@H]([C@@H]1CC[C@H](C)C(=O)O1)[C@H]1CC[C@@]2(C)C3=C(CC[C@]12C)[C@@]1(C)CC[C@@H](O)C(C)(C)[C@@H]1CC3` are 58 µg/mL (≈ 127 µM) and “Non-toxic”.
With `C[C@H]([C@@H]1CC[C@H](C)[C@@H](O)O1)[C@H]1CC[C@@]2(C)C3=C(CC[C@]12C)[C@@]1(C)CCC(=O)C(C)(C)[C@@H]1CC3` [ASTRAPTERIDONE], the MIC in data set [1] was > 64 µg/mL. Further, the Activity entry in the data set on Vero is on record as “Non-toxic”.
Taken in the same sequence, the figures for `C[C@H]([C@@H]1CC[C@H](C)[C@@H](O)O1)[C@H]1CC[C@@]2(C)C3=C(CC[C@]12C)[C@@]1(C)CC[C@@H](O)C(C)(C)[C@@H]1CC3` were 34 µg/mL (≈ 74.1 µM) and “Non-toxic”.
